ChEMBL document CHEMBL4020840, “Synthesis and Biological Evaluation of Selenium-Containing 4-Anilinoquinazoline Derivatives as Novel Antimitotic Agents” (J Med Chem, 2018)

System: A549
Assay: Growth inhibition of human A549 cells after 48 hrs by MTT assay
Format: functional, cell-based
Settings: A549, 48 h

| SMILES | IC50 [nM] |
| --- | --- |
| COc1ccc(N(C)c2nc(C)nc3ccccc23)cc1C(=O)NCC[Se]C#N | 187 |
| COc1ccc(N(C)c2nc(C)nc3ccccc23)cc1OCCC[Se]C#N | 382 |
| [2H]C([2H])([2H])c1nc(N(C)c2ccc([Se]C)cc2)c2ccccc2n1 | 3 |
| Cc1nc(N(C)c2ccc([Se]C#N)c(C)c2)c2ccccc2n1 | 8 |
| C[Se]c1ccc(N(C)c2nc(C)nc3ccccc23)cc1Cl | 2 |
| COc1ccc(N(C)c2nc(C)nc3ccccc23)cc1[Se]C#N | 49 |
| C[Se]c1ccc(N(C)c2nc(C3CC3)nc3ccccc23)cc1 | 13 |
| COc1ccc(N(C)c2nc(C)nc3ccccc23)cc1C[Se]C#N | 98 |

System: RKO
Assay: Growth inhibition of human RKO cells after 48 hrs by MTT assay
Format: functional, cell-based
Settings: not given
How it was run: (§1)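 MTT assay: log-phase cells plated at 5 × 10³/well for 24 h, then exposed to a range of test concentrations for 48 h. MTT (5 mg/mL) added for 4 h, formazan dissolved in DMSO, absorbance read at 570 nm. IC50 is the concentration giving 50% growth inhibition, from dose-response curves; at least three independent experiments, mean ± SE.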

| SMILES | IC50 [nM] |
| --- | --- |
| COc1ccc(N(C)c2nc(C)nc3ccccc23)cc1C(=O)NCC[Se]C#N | 1170 |
| COc1ccc(N(C)c2nc(C)nc3ccccc23)cc1OCCC[Se]C#N | 799 |
| [2H]C([2H])([2H])c1nc(N(C)c2ccc([Se]C)cc2)c2ccccc2n1 | 8 |
| Cc1nc(N(C)c2ccc([Se]C#N)c(C)c2)c2ccccc2n1 | 17 |
| C[Se]c1ccc(N(C)c2nc(C)nc3ccccc23)cc1Cl | 4 |
| COc1ccc(N(C)c2nc(C)nc3ccccc23)cc1[Se]C#N | 47 |
| C[Se]c1ccc(N(C)c2nc(C3CC3)nc3ccccc23)cc1 | 21 |
| COc1ccc(N(C)c2nc(C)nc3ccccc23)cc1C[Se]C#N | 316 |

System: HCT-116
Assay: Growth inhibition of human HCT116 cells after 48 hrs by MTT assay
Format: functional, cell-based
Settings: HCT-116, 48 h
How it was run: as §1

| SMILES | IC50 [nM] |
| --- | --- |
| COc1ccc(N(C)c2nc(C)nc3ccccc23)cc1C(=O)NCC[Se]C#N | 313 |
| COc1ccc(N(C)c2nc(C)nc3ccccc23)cc1OCCC[Se]C#N | 852 |
| [2H]C([2H])([2H])c1nc(N(C)c2ccc([Se]C)cc2)c2ccccc2n1 | 3 |
| Cc1nc(N(C)c2ccc([Se]C#N)c(C)c2)c2ccccc2n1 | 13 |
| C[Se]c1ccc(N(C)c2nc(C)nc3ccccc23)cc1Cl | 5 |
| COc1ccc(N(C)c2nc(C)nc3ccccc23)cc1[Se]C#N | 34 |
| C[Se]c1ccc(N(C)c2nc(C3CC3)nc3ccccc23)cc1 | 15 |
| COc1ccc(N(C)c2nc(C)nc3ccccc23)cc1C[Se]C#N | 113 |

System: MDA-MB-231
Assay: Growth inhibition of human MDA-MB-231 cells after 48 hrs by MTT assay
Format: functional, cell-based
Settings: MDA-MB-231, 48 h
How it was run: as §1

| SMILES | IC50 [nM] |
| --- | --- |
| COc1ccc(N(C)c2nc(C)nc3ccccc23)cc1C(=O)NCC[Se]C#N | 1250 |
| COc1ccc(N(C)c2nc(C)nc3ccccc23)cc1OCCC[Se]C#N | 815 |
| [2H]C([2H])([2H])c1nc(N(C)c2ccc([Se]C)cc2)c2ccccc2n1 | 9 |
| Cc1nc(N(C)c2ccc([Se]C#N)c(C)c2)c2ccccc2n1 | 16 |
| C[Se]c1ccc(N(C)c2nc(C)nc3ccccc23)cc1Cl | 7 |
| COc1ccc(N(C)c2nc(C)nc3ccccc23)cc1[Se]C#N | 52 |
| C[Se]c1ccc(N(C)c2nc(C3CC3)nc3ccccc23)cc1 | 18 |
| COc1ccc(N(C)c2nc(C)nc3ccccc23)cc1C[Se]C#N | 153 |

System: LoVo
Assay: Growth inhibition of human LoVo cells after 48 hrs by MTT assay
Format: functional, cell-based
Settings: not given
How it was run: as §1

| SMILES | IC50 [nM] |
| --- | --- |
| COc1ccc(N(C)c2nc(C)nc3ccccc23)cc1C(=O)NCC[Se]C#N | 561 |
| COc1ccc(N(C)c2nc(C)nc3ccccc23)cc1OCCC[Se]C#N | 921 |
| [2H]C([2H])([2H])c1nc(N(C)c2ccc([Se]C)cc2)c2ccccc2n1 | 5 |
| Cc1nc(N(C)c2ccc([Se]C#N)c(C)c2)c2ccccc2n1 | 19 |
| C[Se]c1ccc(N(C)c2nc(C)nc3ccccc23)cc1Cl | 3 |
| COc1ccc(N(C)c2nc(C)nc3ccccc23)cc1[Se]C#N | 73 |
| C[Se]c1ccc(N(C)c2nc(C3CC3)nc3ccccc23)cc1 | 11 |
| COc1ccc(N(C)c2nc(C)nc3ccccc23)cc1C[Se]C#N | 277 |

System: HepG2
Assay: Growth inhibition of human HepG2 cells after 48 hrs by MTT assay
Format: functional, cell-based
Settings: HepG2, 48 h
How it was run: as §1

| SMILES | IC50 [nM] |
| --- | --- |
| COc1ccc(N(C)c2nc(C)nc3ccccc23)cc1C(=O)NCC[Se]C#N | 179 |
| COc1ccc(N(C)c2nc(C)nc3ccccc23)cc1OCCC[Se]C#N | 1040 |
| [2H]C([2H])([2H])c1nc(N(C)c2ccc([Se]C)cc2)c2ccccc2n1 | 5 |
| Cc1nc(N(C)c2ccc([Se]C#N)c(C)c2)c2ccccc2n1 | 9 |
| C[Se]c1ccc(N(C)c2nc(C)nc3ccccc23)cc1Cl | 4 |
| COc1ccc(N(C)c2nc(C)nc3ccccc23)cc1[Se]C#N | 59 |
| C[Se]c1ccc(N(C)c2nc(C3CC3)nc3ccccc23)cc1 | 32 |
| COc1ccc(N(C)c2nc(C)nc3ccccc23)cc1C[Se]C#N | 1110 |
